FXN GAA850 act = frataxin GAA850 promoter activation. HEK293 lucGAA850 FXN promoter luciferase reporter, 24 h; percent of 10 µM SAHA response. activation, % at 6 µM. actives 0.56% (n = 360,000). AID 540364;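 active = activation above the average of all compounds screened plus 3 SD, cutoff fixed separately per campaign, cut at about 7.5% in these data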;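 also: 0% = DMSO wells and 100% = 10 µM SAHA wells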
HIF activator = HIF pathway transcriptional activation; AID 1910; activation, % at 7.5 µM (by protocol); actives 0.32% (n = 300,000); U2OS HRE-luciferase reporter, luminescence; normalized: DMSO 0%, desferrioxamine 100%;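 active = mean activation of at least 10% of the iron chelator positive control signal, with at least half of replicates also reaching 10%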
AHR activator = human AHR activation | AHR-responsive luciferase reporter cells, luminescence | activation, % at 5 µM | actives 2.5% (n = 320,000); in the data active = activation above about 47%;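 also: 0% = vehicle wells and 100% = reference agonist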
SR-BI DiI-HDL act = enhances SR-BI lipid uptake from DiI-HDL. activation, % at 12.5 µM. AID 504775. actives 0.096% (n = 320,000). CHO ldlA[mSR-BI] cells, DiI-HDL uptake fluorescence, 3 h; 100 = double the neutral-control signal;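 active = mean replicate activation of at least 60% and every replicate at or above 60%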;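 also: 0% = median plate neutral-control signal and 100% = twice that signal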
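Material: SR-BI-overexpressing, LDLR-lacking CHO cells; schedule: compound exposure 3 h, 37 °C; reagent: DiI-labelled HDL at 10 µg/mL final; technique: bottom-read fluorescence, 550/595 nm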
ABCB6 inh 2 = inhibitors of human ABC transporter ABCB6; Q9NP58; K562-ABCB6 porphyrin accumulation, flow cytometry, 1 h; stronger effect = lower value; fluorescence ratio to DMSO, % at 10 µM; actives 0.19% (n = 360,000); AID 602162;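 active = fluorescence ratio to DMSO below 75%, the collection mean minus 3 SD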;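 also: signal is porphyrin accumulated inside mitochondria; 100% equals median channel fluorescence of DMSO control wells; lower ratio means ABCB6 inhibition with less porphyrin fluorescence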
SR-BI HDL uptake = blocks mouse SR-BI lipid uptake from DiI-HDL. actives 0.96% (n = 320,000). ldlA[mSR-BI] CHO cells, DiI-HDL uptake fluorescence, 3 h. Q61009. AID 488896. inhibition, % at 12.5 µM;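 active = mean replicate inhibition of at least 70% and a set share of replicates each scoring 70 or more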;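 also: 0% = median of neutral control wells and 100% = median of positive control wells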
AHR act confirm = human AHR activation, confirmation; AID 2845; shares compounds with AHR activator; activation, % at 9 µM; human cells, AHR-responsive luciferase reporter, luminescence; actives 87% (n = 2,300); in the data active = activation above about 49%;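 also: HepG2 hepatoma cells carrying a DRE-driven firefly luciferase reporter; 0% = vehicle wells and 100% = reference agonist wells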
PXR act counter = PXR activation, counter-screen for AHR activators; shares compounds with AHR activator; cell-based PXR reporter, luciferase luminescence; activation, % at 11.6 µM; actives 88% (n = 2,300); AID 434939; in the data active = activation above about 11%;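 also: human hepatoma DPX-2 cells expressing full-length human PXR; 0% = DMSO and 100% = reference agonist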
Numbers without * were called inactive; . = no result shown. The list is not random: actives were taken first. Their share in the collection is about 3.9%.

SMILES	FXN GAA850 act	HIF activator	AHR activator	SR-BI DiI-HDL act	ABCB6 inh 2	SR-BI HDL uptake	AHR act confirm	PXR act counter
C/C(=N\NC(=O)c1cccc(N/N=C(\C)c2ccc([N+](=O)[O-])cc2)c1)c1ccc([N+](=O)[O-])cc1	3.3	0.4	4.8	.	112.0	.	.	.
NNC(=O)c1ccccc1-n1cccc1	3.0	0.4	120.8*	38.5	87.0	-38.5	5.2	9.7
Nn1c(SCCOc2ccc(Cl)cc2)nnc1-c1cccnc1	0.1	0.4	91.0*	19.1	95.0	-19.1	124.6*	21.9*
COc1cccc(-c2csc(N3CCN(C(=O)Nc4ccc(Cl)cc4)CC3)n2)c1	1.9	0.6	5.8	-56.2	97.0	56.2	.	.
CCOC(=O)N1CCN(C(=O)c2c(O)c3cccc4c3n(c2=O)CC4)CC1	0.2	1.7	2.8	7.9	101.0	-7.9	.	.
COCCCNC(=O)c1cccn2c(=O)c3cc4ccccc4cc3nc12	-3.2	.	91.8*	-5.4	106.0	5.4	147.3*	13.0*
O=C(O)c1cccc2c1C(=O)c1ccccc1-2	2.5	0.4	0.9	10.0	92.0	-10.0	.	.
N#C/C(=C(\O)c1cc(Cl)sc1Cl)c1nc2ccccc2[nH]1	0.3	0.1	89.0*	11.5	98.0	-11.5	160.7*	12.9*
COc1ccc2[nH]c3c(N4CC(C)OC(C)C4)ncnc3c2c1 (centres undefined)	.	0.3	126.1*	.	.	.	94.0*	21.9*
CC12CCC(=O)N1C(C(=O)Nc1nc3c(F)cc(F)cc3s1)CS2 (centres undefined)	1.0	0.2	97.4*	.	108.0	0.5	79.3*	151.5*
Cc1ccccc1/C=C1\Oc2ccccc2C1=O	-0.2	.	98.8*	-3.8	102.0	3.8	92.3*	98.0*
CCc1cccc(NC(=O)C2CCCN(c3cnccn3)C2)c1 (centres undefined)	0.2	0.5	90.8*	16.0	95.0	-16.0	57.6*	41.5*
CC(=O)Nc1ccc(/C=N/Nc2nc3ccccc3[nH]2)cc1	3.7	1.7	156.8*	-16.4	107.0	16.4	106.7*	13.0*
Cc1ccnc(SCC(=O)c2ccc(Br)cc2)c1C#N	6.5	2.0	125.5*	-1.4	97.0	1.4	125.1*	92.5*
COc1cc(/C=N/n2nnnc2N)cc(OC)c1OC	0.5	-0.6	4.5	6.4	97.0	-6.4	.	.
Cc1ccc(C(=O)N/C(=C/c2ccco2)C(=O)N2CCC(C)CC2)cc1	1.9	-0.6	5.5	-4.5	113.0	4.5	.	.
Cc1cc(OC(C)C(=O)NCc2cccnc2)c2c(C)c(Cc3ccccc3)c(=O)oc2c1 (centres undefined)	-0.8	-0.7	4.6	0.5	94.0	-0.5	.	.
CC(=O)N1N=C2c3ccccc3CCC2C1c1ccc(F)cc1 (centres undefined)	0.2	0.2	98.9*	.	96.0	.	107.7*	28.7*
Cn1c(=NC(=O)C2CC2)sc2cccc(F)c21	2.8	1.0	99.6*	3.3	96.0	-3.3	119.5*	23.3*
Cc1cc2[nH]c3c4ccccc4nc(C)c3c2cc1C	-0.9	.	.	11.0	104.0	-11.0	.	.
Cc1ccc(-n2sc3ccccc3c2=O)cc1	-4.4	0.4	79.9*	31.8	87.0	-31.8	74.1*	30.4*
COc1ccccc1-c1sc2cc3c(cc2c1-c1ccc2c(c1)OCO2)OCO3	5.4	.	92.8*	-61.5	96.0	61.5	126.2*	162.2*
COc1ccccc1NC(=O)c1ccc(COc2ccccc2OC)cc1	-0.7	-1.0	-3.6	-2.9	104.0	2.9	.	.
Cc1cc(C)n2nc(-c3ccc(Br)cc3)cc2n1	6.1	5.9	134.2*	-11.2	100.0	11.2	96.5*	29.9*
COCc1cc(=O)[nH]c(Nc2nc3ccccc3o2)n1	0.1	-29.4	130.1*	-7.3	93.0	12.7	73.8*	19.3*
SMILES	FXN GAA850 act	HIF activator	AHR activator	SR-BI DiI-HDL act	ABCB6 inh 2	SR-BI HDL uptake	AHR act confirm	PXR act counter
COC(=O)c1sccc1NC(=O)c1ccc(C(C)C)cc1	0.2	1.5	95.4*	0.8	104.0	-0.8	96.9*	14.8*
CN(C)C(/C=C/Nc1ccc(C#N)cc1)=C(C#N)C#N	-1.4	0.0	109.2*	16.3	106.0	-16.3	101.9*	25.1*
O=C(Cn1nc(CNc2ccc(Cl)cc2)[n+]2c1CCCCC2)c1ccc(Br)cc1	-0.7	-0.4	100.2*	24.9	85.0	-24.9	8.3	23.8*
Cc1cccc2cc(C#N)c(SCCN3CCCCC3)nc12	.	3.1	80.9*	.	.	.	101.2*	47.8*
Cc1ccc(-c2oc3ccccc3c(=O)c2O)cc1	5.4	1.6	28.6	-26.3	103.0	26.3	.	.
O=C(CSc1ccccc1)Nc1nc2ccccc2[nH]1	2.9	6.4	9.8	0.5	101.0	-0.5	.	.
COC(=O)C(C#N)c1nc2ccccc2nc1N1CCN(Cc2ccc3c(c2)OCO3)CC1 (centres undefined)	.	-0.2	5.0	.	.	.	.	.
COc1ccc(CCn2c(NN=C3CCCCC3)nc3c2c(=O)[nH]c(=O)n3C)cc1	0.5	-0.3	11.2	-17.6	97.0	17.6	.	.
CCOc1ccc(C(=O)NC(C(=O)NCCc2ccc(S(N)(=O)=O)cc2)C(C)C)cc1 (centres undefined)	2.9	0.4	0.0	3.8	97.0	-3.8	.	.
CC(=O)c1cccc([N+](=O)[O-])c1	-0.3	.	-1.1	3.6	102.0	-3.6	.	.
Cc1cc(-c2ccc(Cl)cc2)n2nc(C)cc2n1	2.2	-0.5	17.1	-58.9	97.0	58.9	.	.
COc1cc(OC)c(NC(=O)CS(=O)(=O)Cc2nc(-c3ccc(C)cc3)oc2C)cc1Cl	2.3	-0.1	11.1	-35.9	85.0	36.0	.	.
Cc1cc(=O)n(CC(=O)NC2CC2)c2c1c(C)nn2-c1ccccc1	-0.5	-0.5	87.5*	-0.9	103.0	0.9	83.8*	77.1*
C[C@H](CO)N1C[C@H](C)[C@@H](CN(C)Cc2ccc3cccnc3c2)OCc2cnnn2CCCC1=O	-1.2	.	.	.	103.0	.	.	.
CCCC(=O)Nc1nn(C)c2nc3ccc(C)cc3cc12	0.1	1.3	7.2	-21.9	100.0	21.9	.	.
COc1ccc(C)cc1S(=O)(=O)N1CCN(C(=O)c2ncoc2-c2ccc(F)cc2)CC1	0.6	-0.1	13.8	.	99.0	.	.	.
COc1ccc(C(=O)c2ccc(Br)cc2)c(OC)c1OC	-0.6	.	.	-13.1	95.0	13.1	.	.
CC(C)(C)c1cc(NCCCn2ccnc2)n2ncc(-c3ccccc3)c2n1	3.7	3.7	15.1	-20.9	94.0	20.9	.	.

Screening results deposited in PubChem BioAssay by several laboratories.
